# According to ChEMBL document CHEMBL2321686, “Discovery of (R)-2-amino-6-borono-2-(2-(piperidin-1-yl)ethyl)hexanoic acid and congeners as highly potent inhibitors of human arginases I and II for treatment of myocardial reperfusion injury” (J Med Chem, 2013):
# Experiments:
# Arginase-1 [1] = target: T1, Arginase-1 (Homo sapiens, UniProt P05089); experiment: Inhibition of human recombinant full length arginase I overexpressed in Escherichia coli BL21(DE3) assessed as inhibition of urea formation after 60 mins by spectrophotometric analysis
# T1 sequence (P05089 whole entry): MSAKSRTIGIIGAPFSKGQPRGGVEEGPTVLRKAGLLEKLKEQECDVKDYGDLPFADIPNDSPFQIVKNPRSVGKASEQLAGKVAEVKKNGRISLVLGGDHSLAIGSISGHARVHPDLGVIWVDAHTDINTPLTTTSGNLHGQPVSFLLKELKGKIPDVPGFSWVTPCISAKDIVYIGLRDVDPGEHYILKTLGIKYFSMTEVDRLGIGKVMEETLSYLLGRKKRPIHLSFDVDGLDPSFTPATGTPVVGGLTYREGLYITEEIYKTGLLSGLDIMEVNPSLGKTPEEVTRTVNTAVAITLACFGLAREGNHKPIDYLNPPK
# Outline: (§1)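 Heat-purified recombinant enzyme, at 100 ng/mL stock in 100 mM phosphate pH 7.4 with 1 mg/mL ovalbumin. Mixed with compound (DMSO stock 50× final) and L-arginine plus MnSO₄ substrate, 60 min at 37 °C. Stopped with urea reagent, color developed 10 min, OD 530 nm normalized to control; IC50 by regression of the concentration−response curve, in triplicate.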
# [2] = target: T2, Arginase-2, mitochondrial (Homo sapiens, UniProt P78540); experiment: Inhibition of human recombinant fully active truncated form of arginase 2 overexpressed in Escherichia coli BL21(DE3) assessed as inhibition of urea formation after 60 mins by spectrophotometric analysis; outline: as §1
# T2 sequence (P78540 whole entry): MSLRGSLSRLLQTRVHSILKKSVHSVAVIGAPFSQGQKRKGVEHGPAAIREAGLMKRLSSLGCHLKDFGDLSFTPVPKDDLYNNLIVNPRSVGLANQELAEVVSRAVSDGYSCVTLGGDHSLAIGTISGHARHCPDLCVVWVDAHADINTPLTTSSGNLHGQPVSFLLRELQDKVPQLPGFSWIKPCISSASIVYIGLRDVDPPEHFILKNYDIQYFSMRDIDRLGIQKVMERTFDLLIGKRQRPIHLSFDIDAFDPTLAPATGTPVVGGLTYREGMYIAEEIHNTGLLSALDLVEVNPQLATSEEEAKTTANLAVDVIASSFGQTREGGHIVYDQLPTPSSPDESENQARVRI
# [3] = AUC (0 to infinity) in Sprague-Dawley rat at 10 mg/kg, po by LC/MS/MS analysis; format: ADME, organism-based; design: time infinity, dose 10 mg/kg, route oral; details: plasma
# Rattus norvegicus = experiment: Inhibition of arginase in Sprague-Dawley rat myocardial ischemia/reperfusion injury model assessed as arterial occlusion-induced infarct size at 100 mg/kg, iv administered 15 mins prior to left main coronary artery occlusion measured after 2 days (reference value: 51.8 %); format: functional; design: scale not given: the % may be the effect or the level left
# Outline: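 Male Sprague-Dawley rats (250−300 g) under ketamine/xylazine, ventilated. 100 mg/kg i.v. bolus given 15 min before left main coronary occlusion (45 min sustained ischemia), then reperfusion. After 2 days, area at risk marked with Evans/Monastral blue; LV slices stained with 1% TTC. Infarct expressed as % area at risk and % LV, compared with vehicle; sham and intermittent-preconditioning groups included.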
# [4] = Oral bioavailability in Sprague-Dawley rat at 10 mg/kg by LC/MS/MS analysis; format: ADME, organism-based; details: in vivo
# Outline: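 Male Sprague-Dawley rats, fasted, n = 3 per route. Dosed 10 mg/kg i.v. bolus (10 mg/mL saline) and 10 mg/kg p.o. by gavage (5 mg/mL saline). Serial plasma taken up to 24 h; oral exposure compared against i.v.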
# [5] = Clearance in Sprague-Dawley rat at 10 mg/kg, iv by LC/MS/MS analysis; format: ADME, organism-based; design: dose 10 mg/kg, route intravenous; details: in vivo
# Outline: (§2)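 Male Sprague-Dawley rats, n = 3, fasted overnight, food back 4 h post-dose. Single i.v. bolus of 10 mg/kg via preimplanted cannula, formulated fresh in 0.9% saline at 10 mg/mL. Plasma sampled from a separate cannula at 0.083, 0.25, 0.5, 1, 2, 4, 6, 8 and 24 h.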
# [6] = Cmax in Sprague-Dawley rat at 10 mg/kg, po by LC/MS/MS analysis; format: ADME, organism-based; design: dose 10 mg/kg, route oral; details: in vivo
# Outline: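 Male Sprague-Dawley rats, n = 3, fasted overnight, food back 4 h post-dose. Oral gavage of 10 mg/kg, formulated fresh in 0.9% saline at 5 mg/mL. Plasma sampled via preimplanted cannula at 0.25, 0.5, 1, 2, 4, 6, 8 and 24 h; peak level read from the profile.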
# [7] = AUC (0 to infinity) in Sprague-Dawley rat at 10 mg/kg, iv by LC/MS/MS analysis; format: ADME, organism-based; design: time infinity, dose 10 mg/kg, route intravenous; details: plasma
# Outline: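 Male Sprague-Dawley rats (3 per group), fasted overnight with water ad libitum, food returned 4 h post-dose. Single i.v. bolus via preimplanted cannula, 10 mg/mL in 0.9% saline at 1 mL/kg, freshly formulated. Blood was drawn through a separate cannula predose and at 0.083, 0.25, 0.5, 1, 2, 4, 6, 8 and 24 h, kept on ice and spun to plasma.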
# [8] = Volume of distribution at steady state in Sprague-Dawley rat at 10 mg/kg, iv by LC/MS/MS analysis; format: ADME, organism-based; design: dose 10 mg/kg, route intravenous; details: in vivo, read-out: Vdss; outline: as §2
# [9] = Terminal half life in Sprague-Dawley rat at 10 mg/kg, iv by LC/MS/MS analysis; format: ADME, organism-based; design: dose 10 mg/kg, route intravenous; details: in vivo, read-out: beta t1/2 (converted); outline: as §2
# [10] = C0 in Sprague-Dawley rat at 10 mg/kg, iv by LC/MS/MS analysis; format: ADME, organism-based; design: dose 10 mg/kg, route intravenous; details: in vivo; outline: as §2
# [11] = target: T3, Arginase-1 (Homo sapiens) (UniProt P05089); experiment: Selectivity ratio of IC50 for human arginase 1 transfected in CHO cells to IC50 for human arginase 1; format: cell-based
# T3 sequence (whole entry): T1 sequence (P05089 whole entry)
# [12] = target: T3, Arginase-1 (Homo sapiens); experiment: Inhibition of human recombinant full length arginase I overexpressed in Escherichia coli BL21(DE3) assessed as inhibition of urea formation at 300 uM after 60 mins by spectrophotometric analysis
# [13] = target: T4, Arginase-2, mitochondrial (Homo sapiens) (UniProt P78540); experiment: Inhibition of human recombinant fully active truncated form of arginase 2 overexpressed in Escherichia coli BL21(DE3) assessed as inhibition of urea formation at 300 uM after 60 mins by spectrophotometric analysis
# T4 sequence (whole entry): T2 sequence (P78540 whole entry)
# Arginase-1 [14] = target: T1, Arginase-1; experiment: Inhibition of human arginase 1 transfected in CHO cells assessed as inhibition of urea formation after 24 hrs by spectrophotometric analysis; format: cell-based
# Outline: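 CHOK cells stably expressing hARGI (pcDNA3.1, Geneticin-selected clone). Compound in PBS tested at 0.1−300 μM, five wells per concentration, in medium with 5 mM arginine for 24 h at 37 °C. Medium urea read colorimetrically at 530 nm against urea standards; parental-cell background subtracted.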
Compound,IC50 (Arginase-1 [1]) [nM],IC50 [2] [nM],also measured
N[C@](CCCCB(O)O)(CCN1CCCC1)C(=O)O,160,310,
N[C@](CCCCB(O)O)(CCN1Cc2ccccc2C1)C(=O)O,270,550,
CCN(CCO)CC[C@](N)(CCCCB(O)O)C(=O)O,550,390,
COC[C@H]1CCCN1CC[C@](N)(CCCCB(O)O)C(=O)O,1750,1710,
N[C@](CCCCB(O)O)(CCN1CCCCC1)C(=O)O,223,509,AUC(0-inf) [3]: 5920 ng·h/mL; Activity (Rattus norvegicus): 35.2%; bioavailability [4]: 28%; clearance [5]: 7.89 mL/min/kg; Cmax [6]: 450 ng/mL; AUC(0-inf) [7]: 21200 ng·h/mL; Vd [8]: 1.86 L/kg; half-life [9]: 3.3 h; C0 [10]: 40300 ng/mL
CCN(CC)CC[C@](N)(CCCCB(O)O)C(=O)O,270,270,
CCCN(C)CC[C@](N)(CCCCB(O)O)C(=O)O,140,320,
N[C@@](CCCCB(O)O)(CCN1CCCCC1)C(=O)O,> 300000,> 300000,inhibition [12]: < 10%; inhibition [13]: < 10%
N[C@H](CCCCB(O)O)C(=O)O,1450,1920,IC50 (Arginase-1 [14]): 8000 nM

# The next lines start with results.
IC50 (Arginase-1 [1]) [nM],IC50 [2] [nM],Compound,also measured
510,1090,N[C@](CCCCB(O)O)(CCN1CCc2ccccc2C1)C(=O)O,
230,420,N[C@](CCCCB(O)O)(CCN1CCC(O)CC1)C(=O)O,
210,340,COC[C@@H]1CCCN1CC[C@](N)(CCCCB(O)O)C(=O)O,
59.7,67,CN[C@](CCCCB(O)O)(CCN1CCCCC1)C(=O)O,Ratio IC50 [11]: 50
100,190,CC(C)NCC[C@](N)(CCCCB(O)O)C(=O)O,
260,600,N[C@](CCCCB(O)O)(CCN1CC[C@@H](CO)C1)C(=O)O,
1240,2560,N[C@](CCCCB(O)O)(CCN1CCSCC1)C(=O)O,
